Measurements from ChEMBL document CHEMBL1134638, “Synthetic 2-aroylindole derivatives as a new class of potent tubulin-inhibitory, antimitotic agents” (J Med Chem, 2001).
In brackets after ≈: the same amount, converted by molar mass.

How the values were obtained:
SK-OV-3 [1] = experiment: In vitro inhibitory activity against SK-OV-3 cells using XTT proliferation assay.; type: functional, cell-based; details: Homo sapiens
Summary of the method: (§1)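 XTT proliferation assay measuring cellular metabolic activity after 48 h incubation with compound. Compounds dissolved in DMSO at 1 mg/mL stock. IC50 or estimates obtained by nonlinear regression. Each experiment at least in duplicate.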

HeLa [2] = experiment: In vitro inhibitory activity against HeLa/KB cells using XTT proliferation assay.; type: functional, cell-based; details: Homo sapiens; summary of the method: as §1
Tubulin beta chain [3] = molecular target: T1, Tubulin beta chain (Bos taurus, UniProt Q6B856); experiment: Inhibition of tubulin polymerization.; type: functional
T1 sequence (Q6B856 whole entry): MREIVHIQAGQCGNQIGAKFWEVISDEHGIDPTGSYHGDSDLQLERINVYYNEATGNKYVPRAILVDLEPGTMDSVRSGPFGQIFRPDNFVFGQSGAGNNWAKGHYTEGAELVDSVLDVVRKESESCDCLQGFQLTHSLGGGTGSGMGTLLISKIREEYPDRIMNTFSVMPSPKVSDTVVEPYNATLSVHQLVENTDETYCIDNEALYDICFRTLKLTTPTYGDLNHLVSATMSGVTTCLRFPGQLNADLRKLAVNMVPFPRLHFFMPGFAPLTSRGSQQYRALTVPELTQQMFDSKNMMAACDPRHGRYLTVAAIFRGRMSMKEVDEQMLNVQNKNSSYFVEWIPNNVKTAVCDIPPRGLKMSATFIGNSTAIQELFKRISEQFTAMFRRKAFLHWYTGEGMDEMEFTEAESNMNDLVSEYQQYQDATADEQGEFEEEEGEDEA

HeLa [4] = experiment: In vitro inhibitory activity against HeLa/KB cells using XTT proliferation assay; type: functional, cell-based; details: Homo sapiens; summary of the method: as §1
Tubulin beta chain [5] = molecular target: T1, Tubulin beta chain; experiment: Inhibition of tubulin polymerization; type: functional
Summary of the method: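 Bovine brain tubulin with MAPs, prepared by polymerization/depolymerization cycles (0.8 mg/mL), incubated with compound (4 µg/mL for screening, a concentration range for IC50). Run in PEM buffer pH 6.6 with 1 mM GTP at 37 °C for 1 h. Microtubules collected on 0.22 µm filters, stained with amido black, eluted, absorbance read at 600 nm.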

SK-OV-3 [6] = experiment: In vitro inhibitory activity against SK-OV-3 cells using XTT proliferation assay; type: functional, cell-based; details: Homo sapiens; summary of the method: as §1
Tumor Cell line = experiment: Mean cytotoxicity against a panel of human tumor cell lines; type: functional
Summary of the method: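 Modified propidium iodide assay quantifying dead cells by DNA/RNA staining, run on a human tumor cell panel (breast, colon, stomach, lung, melanoma, ovary, renal, soft tissue lines). Growth inhibition expressed as % T/C; IC70 per line from concentration-viability plots. Mean IC70 is the geometric mean across lines; unreached values set to the lowest or highest concentration tested.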

Tubulin = Tubulin (Bos taurus, UniProt Q6B856+Q862L2+Q862F3); experiment: Inhibition of tubulin polymerization; No effect at a concentration up to 10 uM; type: functional
[7] = molecular target: Tubulin beta chain (Bos taurus) (UniProt Q6B856)
Sequence of Tubulin beta chain (Bos taurus) (Q6B856 whole entry): as above

[8] = molecular target: Tubulin beta chain (Bos taurus) (UniProt Q6B856); remark: listed apart in the source
U373 MG [9] = experiment: Cell cycle arrest activity against U373 astrocytoma cells.; type: functional, cell-based, U-373MG ATCC; details: Homo sapiens
Summary of the method: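 U373 cells (5 × 10^6) exposed to compound for 24 h at 37 °C, trypsinised, washed in PBS, fixed in 80% methanol 30 min on ice. Stained with 20 µg/mL propidium iodide plus 1 mg/mL RNase A in PBS/0.1% saponin, 30 min at 37 °C. DNA content read by flow cytometry; G2/M fraction modelled. IC50 by nonlinear regression of dose-response.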

U373 MG [10] = experiment: Cytotoxicity against U373 astrocytoma cells.; type: functional, cell-based, U-373MG ATCC; details: Homo sapiens; summary of the method: as §1
[11] = molecular target: Tubulin beta chain (Bos taurus) (UniProt Q6B856); experiment: beta-Tubulin GTPase activity at 10 uM concentration
Summary of the method: (§2)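 MAP-free purified bovine brain tubulin (1 mg/mL) in PEM pH 6.6 with 1 mM MgCl2, 100 µM [α-32P]GTP and 1 M monosodium glutamate. Compound added beforehand, final 1% DMSO. Incubated 1 h at 37 °C, stopped with 1% SDS. GDP/GTP separated by PEI-cellulose TLC in 0.35 M (NH4)2CO3 and quantified by phosphorimager as the GDP/GTP ratio.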

[12] = molecular target: Tubulin beta chain (Bos taurus) (UniProt Q6B856); experiment: beta-Tubulin GTPase activity at 1 uM concentration; summary of the method: as §2

| SMILES | IC50 (SK-OV-3 [1]) [nM] | IC50 (HeLa [2]) [nM] | IC50 (Tubulin beta chain [3]) [nM] | other results |
| --- | --- | --- | --- | --- |
| COc1ccc2[nH]c(C(=O)c3ccc(Cl)cc3)cc2c1 | 1750 | 3500 | 5000 | – |
| COc1cc2c(c(OC)c1OC)-c1ccc(OC)c(=O)cc1[C@@H](NC(C)=O)CC2 [COLCHICINE] | 20 | 23 | – | – |
| COc1ccc2[nH]c(C(=O)c3cccc(SC(F)(F)F)c3)cc2c1 | – | – | – | IC50 (HeLa [4]): 880 nM; IC50 (Tubulin beta chain [5]): > 10000 nM; IC50 (SK-OV-3 [6]): 630 nM |
| COc1ccc2[nH]c(C(=O)c3cccc4ccccc34)cc2c1 | – | – | – | IC70 (Tumor Cell line): 0.88 µg/mL (≈ 2.92 µM) |
| COc1ccc2[nH]c(C(=O)c3ccc(C(C)(C)C)cc3)cc2c1 | > 10400 | > 10400 | – | IC50 (Tubulin): No effect |
| COc1ccc2[nH]c(C(=O)c3ccc(OC)c(OC)c3OC)cc2c1 | 88 | 59 | > 10000 | IC70 (Tumor Cell line): 0.73 µg/mL (≈ 2.14 µM) |
| COc1ccc(C(=O)c2cc3cc(OC)ccc3[nH]2)c(OC)c1 | 1030 | 100 | 5600 | IC70 (Tumor Cell line): 1.74 µg/mL (≈ 5.59 µM) |
| COc1cc(OC)c(OC)c(C(=O)c2cc3cc(OC)ccc3[nH]2)c1 | 9370 | 8790 | – | IC50 (Tubulin): No effect |
| COc1ccc2[nH]c(C(=O)c3cccc(F)c3)cc2c1 | 15 | 26 | 390 | – |
| COc1ccc2[nH]c(C(=O)c3c(F)cccc3Cl)cc2c1 | > 10500 | > 10500 | > 10000 | – |
| COc1ccc2[nH]c(C(=O)c3cc(C)ccc3C)cc2c1 | 720 | 720 | 5200 | – |
| COc1ccc2[nH]c(C(=O)c3cccc(OC)c3[N+](=O)[O-])cc2c1 | > 9800 | > 9800 | > 10000 | – |
| COc1ccc2[nH]c(C(=O)c3ccccc3[N+](=O)[O-])cc2c1 | > 10800 | > 10000 | > 10000 | – |
| CCCCCOc1ccc(C(=O)c2cc3cc(OC)ccc3[nH]2)cc1 | > 9500 | > 9500 | – | IC50 (Tubulin): No effect |
| COc1ccc2[nH]c(C(=O)c3ccc(Br)cc3)cc2c1 | 910 | 910 | 4300 | IC70 (Tumor Cell line): 2.56 µg/mL (≈ 7.75 µM) |
| COc1ccc(C(=O)c2cc3cc(OC)ccc3[nH]2)cc1 | 11400 | 11400 | – | IC50 (Tubulin): No effect |
| COc1ccc2[nH]c(C(=O)c3cccc(OCc4ccccc4)c3)cc2c1 | > 8600 | > 8600 | – | IC50 (Tubulin): No effect |
| COc1ccc2[nH]c(C(=O)c3cccc(O)c3)cc2c1 | 220 | 220 | 660 | – |
| CC(=O)O[C@H]1C(=O)[C@@]2(C)[C@H]([C@H](OC(=O)c3ccccc3)[C@]3(O)C[C@H](OC(=O)[C@H](O)[C@@H](NC(=O)c4ccccc4)c4ccccc4)C(C)=C1C3(C)C)[C@]1(OC(C)=O)CO[C@@H]1C[C@@H]2O | – | – | – | GTPase Activity [7]: 3.3; GTPase Activity [8]: 1.4 |
| COc1ccccc1C(=O)c1cc2cc(C)ccc2[nH]1 | 750 | 380 | 3500 | IC70 (Tumor Cell line): 2.03 µg/mL (≈ 7.65 µM) |
| CCCc1ccc(C(=O)c2cc3cc(OC)ccc3[nH]2)cc1 | > 10900 | > 10900 | > 10000 | – |
| COc1ccc2[nH]c(C(=O)c3cc(OC)c(OC)c(OC)c3)cc2c1 | 58 | 29 | 990 | IC70 (Tumor Cell line): 0.17 µg/mL (≈ 0.498 µM); IC50 (U373 MG [9]): 36.1 nM; IC50 (U373 MG [10]): 73 nM |
| COc1ccc2[nH]c(C(=O)c3cccc([N+](=O)[O-])c3)cc2c1 | 100 | 100 | 850 | IC70 (Tumor Cell line): 1.4 µg/mL (≈ 4.73 µM) |
| COc1ccc2[nH]c(C(=O)c3cccc(OC(F)(F)F)c3)cc2c1 | 210 | 270 | 1700 | – |
| COC(=O)Nc1nc2cc(C(=O)c3cccs3)ccc2[nH]1 | – | – | – | GTPase Activity [11]: 9; GTPase Activity [12]: 4.9 |
